Results pooled from the literature.
Protocols differ between the studies behind these lines.
Target: Aurora kinase B (AURKB, Homo sapiens, UniProt Q96GD4)

SMILES	effect on	action	technique	tested at	endpoint	result
CC(C)(C)c1cc(C=C(C#N)C#N)cc(Br)c1O	enzyme activity	inhibitor		0.5 µM	remaining activity	97.1%
N#CC1(c2ccccn2)CCN(Cc2cc(C(=O)O)c(=O)n3ccccc23)CC1	cell-free assay		competition with immobilised ligand	1 µM	remaining binding	76%
Cn1cc(-c2cccc(N3CCc4c(sc5c4CC(C)(C)C5)C3=O)c2CO)cc(Nc2ccncn2)c1=O	enzyme activity	inhibitor		1 µM	inhibition	6%
C#Cc1n[nH]c2c(-c3cn([C@@H](C)c4ccccc4)c(=O)[nH]c3=O)cc(F)cc12	enzyme activity	inhibitor		0.1 µM	inhibition	0.1%
Nc1ncc(-c2nc(N3CCOCC3)nc(N3CCOCC3)n2)c(C(F)F)n1	binding		competition with immobilised ligand	10 µM	remaining binding	91%
O=c1[nH]c2ccccc2n1C1CCN(Cc2ccc(-c3[nH]c4cc5ncnc5cc4nc3-c3ccccc3)cc2)CC1	enzyme activity			0.5 µM	remaining activity	98.7%
COc1ncccc1-c1cnn2ccc(N3CCN(C(=O)OC(C)C)CC3)nc12	binding		competition with immobilised ligand	1 µM	remaining binding	58%
C#Cc1n[nH]c2c(-c3cn([C@@H](C)c4ccccn4)c(=O)[nH]c3=O)cc(F)cc12	enzyme activity	inhibitor		0.1 µM	inhibition	4.9%
Cn1cncc1[C@](O)(COc1ccc(C#N)cc1-c1ccc(OC(F)(F)F)cc1)c1ccc(C#N)cc1	cell-free assay		competition with immobilised ligand	1 µM	remaining binding	100%
